“Also recorded” adds a separate entry of the source. Read-outs that look alike come from different tables or passages of the source. Blank lines part the entries; values can stand above or below the compound they belong to.
Key:
[1] = tested on: H. contortus third-stage (L3) larvae; assay: Anthelmintic effect on motility of third-stage larvae in culture; design: species or system Haemonchus contortus; conditions: for anthelmintic effect against larvae: data not shown
Summary of the method: (§1)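 Adult females freshly taken from goat abomasum, or L3 larvae Baermann-extracted from 10-day, 21 °C faecal cultures; both PCR-confirmed as H. contortus. 100 worms per dish, in triplicate, in 20 ml RPMI-1640 with 2% glucose and antibiotics, pH 6.8. Rising test-compound concentrations, with DMSO and untreated controls; 37 °C, 5% CO2, 36 h. Worms light-stimulated 5 min at 37 °C. 50 scored per dish as very motile, sluggish or immotile. IC50 from % non-motile by nonlinear regression.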

[2] = tested on: adult H. contortus female worms; assay: Anthelmintic effect on motility of adult female worms in culture; design: species or system Haemonchus contortus; conditions: for anthelmintic effect against adult worms: all concentrations up to a maximum of 80 μM
Summary of the method: as §1

HcPMT1 = target: T1, HcPMT1 (Haemonchus contortus, UniProt A0A2Z1FIB9); assay: Methyltransferase HT activity kit assay, HcPMT1 as sole enzyme; format: biochemical
T1 sequence (A0A2Z1FIB9 1-349): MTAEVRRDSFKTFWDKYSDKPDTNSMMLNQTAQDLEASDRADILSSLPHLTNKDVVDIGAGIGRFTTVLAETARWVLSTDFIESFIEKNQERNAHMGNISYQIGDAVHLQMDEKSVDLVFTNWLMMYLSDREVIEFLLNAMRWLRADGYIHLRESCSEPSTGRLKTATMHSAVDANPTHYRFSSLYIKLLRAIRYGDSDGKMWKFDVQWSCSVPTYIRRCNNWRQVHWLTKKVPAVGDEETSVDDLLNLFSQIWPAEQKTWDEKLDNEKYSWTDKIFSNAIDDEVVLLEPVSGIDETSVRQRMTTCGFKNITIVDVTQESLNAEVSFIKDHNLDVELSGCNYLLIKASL

[3] = target: T2, HcPMT1 + HcPMT2 combination (Haemonchus contortus, UniProt A0A2Z1FIB9+U5HK48); assay: Methyltransferase HT activity kit assay, HcPMT1 + HcPMT2 combination; format: biochemical; conditions: for IC50: read-out: HcPMT1 + HcPMT2 Activity inhibition IC50, 11 μg/ml each enzyme, 95 μM SAM, 160 μM phosphoethanolamine
T2 sequence (A0A2Z1FIB9 1-349): T1 sequence (A0A2Z1FIB9 1-349)
T2 sequence (U5HK48 3-433): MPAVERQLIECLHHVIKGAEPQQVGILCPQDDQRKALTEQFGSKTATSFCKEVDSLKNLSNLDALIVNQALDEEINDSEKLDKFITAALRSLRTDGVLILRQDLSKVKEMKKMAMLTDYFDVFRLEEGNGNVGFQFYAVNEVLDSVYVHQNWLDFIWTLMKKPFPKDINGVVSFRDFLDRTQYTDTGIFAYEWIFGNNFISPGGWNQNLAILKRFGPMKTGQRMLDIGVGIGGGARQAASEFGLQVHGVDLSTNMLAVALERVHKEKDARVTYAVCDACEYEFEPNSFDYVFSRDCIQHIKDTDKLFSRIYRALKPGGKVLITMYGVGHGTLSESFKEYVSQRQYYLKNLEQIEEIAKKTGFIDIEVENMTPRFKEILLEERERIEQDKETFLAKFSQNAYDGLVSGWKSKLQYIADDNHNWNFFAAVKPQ
Summary of the method: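 His-tagged recombinant HcPMT1 and HcPMT2 from E. coli BL21-CodonPlus-DE3-RIL, Ni-affinity purified, dialysed in 5 mM Hepes-KOH pH 7.8 with 0.5 mM DTT. Fluorescent SAM-dependent methyltransferase kit, 11 µg/ml each enzyme, 95 µM SAM, 160 µM phosphoethanolamine. Rising test compound from DMSO stock; DMSO-only reactions as uninhibited. Triplicate, 24 °C, 45 min shaking, then kit positive-control mix 10 min. Isopropanol stop; fluorescence 380ex/520em. % inhibition against uninhibited mean RFU; IC50 by nonlinear regression.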

P. falciparum = conditions: ref Bobenchik et al., 2013; cited from earlier work
P. falciparum PMT = conditions: previous studies ref Bobenchik et al., 2013; cited from earlier work
MonoMac6 cells = assay: WST-1 cytotoxicity assay in mammalian cells; format: cell-based, human; conditions: read-out: cytotoxic IC50; mammalian monocytic cells, 48 h
Summary of the method: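 MonoMac6 cells seeded at 10⁴/well in phenol-red-free RPMI-1640 with 10% FCS, 2.05 mM L-glutamine, nonessential amino acids, OPI supplement and 1% penicillin-streptomycin. Test compound at rising concentrations in triplicate, with DMSO-only controls; 48 h, 37 °C, 5% CO2. WST-1 added, 1 h at 37 °C. Supernatant transferred and formazan read as absorbance at 420 nm.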

[4] = all concentrations up to a maximum of 80 μM

IC50 (HcPMT1): 5.9 ± 0.9 µM | concentration with highest inhibitory effect on HcPMT1 and HcPMT2 activity [3]: 5 µM | IC50 [3]: 2.8 ± 0.6 µM
Compound: O=C1C=C(NCCc2cc(Br)c(O)c(Br)c2)C(=O)c2ncccc21 [NSC-668394, 5,8-Quinolinedione, 7-[[2-(3,5-dibromo-4-hydroxyphenyl)ethyl]amino]-]
anthelmintic effect against larvae ([1]; up to 60 μM): did not show any anthelmintic activity | anthelmintic effect against adult H. contortus ([2]; up to 60 μM, data not shown): did not show any anthelmintic activity

inhibition at 15 µM ([3]; read-out: maximum inhibition of combined activity of HcPMT1 and HcPMT2): 12%
Compound: S=C(CSc1ccccc1)Nc1cccc2ccccc12 [NSC-158011, N-naphthalen-1-yl-2-phenylsulfanylethanethioamid]
anthelmintic effect against larvae [1, 4]: did not show any anthelmintic effect | antiparasitic activity against P. falciparum (P. falciparum): significant antiparasitic activity | anthelmintic effect against adult worms ([2]; data not shown): did not show any anthelmintic effect | inhibitory effect against the activity of HcPMT1 as the sole enzyme (HcPMT1): did not have any significant inhibitory effect; also recorded: had no inhibitory effect | inhibitory effect against catalytic activity of P. falciparum PMT (P. falciparum PMT): significant inhibitory effect

IC50 (HcPMT1; read-out: HcPMT1 Activity inhibition IC50, HcPMT1 alone, 95 μM SAM, 160 μM phosphoethanolamine): 8.3 ± 1.1 µM | concentration with highest inhibitory effect on HcPMT1 and HcPMT2 activity [3]: 8 µM | IC50 [3]: 5.1 ± 1.8 µM
Compound: Hydrazinecarbothioamide, N,N-dipropyl- 2-(2-pyridinemethylene)-, (N,N,S)-copper(II) chloride complex, (SP-4-3)- [NSC-641296]
concentration from which significant decrease in very motile larvae was observed ([1]; 36 h, P < 0.05): 4 µM | cytotoxic IC50 relative to anthelmintic IC50 against larvae ([1]; MonoMac6 IC50 vs larvae IC50): 2 fold | percentage of sluggishly motile larvae relative to very motile ([1]; above 4 μM, 36 h): at least 2.7 fold | percentage of immotile worms relative to very motile worms ([1]; at 22 μM, larvae, 36 h): 4 fold | percentage of sluggishly motile worms relative to very motile ([1]; from 14 μM and above, larvae, 36 h): at least 3 fold | cytotoxic IC50 relative to anthelmintic IC50 against adult worms ([2]; MonoMac6 IC50 vs adult worm IC50): 4 fold | percentage of immotile worms relative to motile worms ([2]; at 8 μM and above, adult worms, 36 h): at least 2 fold | change in number of motile adult worms ([2]; at 8 μM, 36 h): decrease by half | IC50 (MonoMac6 cells): 29 ± 2.1 µM

Compound: CC(=NNC(=[Se])N1CC2CCC(CC2)C1)c1ccccn1 [NSC-323241, 3-Azabicyclo[3.2.2]nonane-3-carboselenoic acid, [1-(2-pyridinyl)ethylidene]hydrazide]
anthelmintic effect against larvae [1, 4]: did not show any anthelmintic effect | antiparasitic activity against P. falciparum (P. falciparum): significant antiparasitic activity | anthelmintic effect against adult worms ([2]; data not shown): did not show any anthelmintic effect | inhibitory effect against the activity of HcPMT1 as the sole enzyme (HcPMT1): did not have any significant inhibitory effect; also recorded: had no inhibitory effect | inhibition at 12 µM ([3]; read-out: maximum inhibition rate of combined activity of HcPMT1 and HcPMT2): 21% | inhibitory effect against catalytic activity of P. falciparum PMT (P. falciparum PMT): significant inhibitory effect

— article PMC4805780 (International Journal for Parasitology: Drugs and Drug …, 2016)
